Compound activity (PubChem)
A selection: hits, their analogues and other compounds. The true share with any hit is near 2.3%.
TRPC6 act = activates the mouse TRPC6 cation channel | HEK293-TRPC6 membrane potential dye fluorescence; stronger effect = higher value | B-score at 10 µM | actives 0.13% (n = 310,000) | AID 2550;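 active means B-score of the integrated fluorescence ratio above library mean plus 3 SD, and starting fluorescence ratio within library mean plus 5 SD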;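 further: higher score means more depolarization so channel activation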
TRPC4 PAM = allosteric potentiators of mouse TRPC4 channel; Q9QUQ5; HEK293 TRPC4beta/mu-opioid, DAMGO EC20, Fluo-4 Ca2+ flux; stronger effect = higher value; B-score at 10 µM; actives 0.42% (n = 310,000); AID 2227;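 active means B-score of calcium response area above 5 SD of library B-scores, with initial fluorescence ratio within 5 SD of library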;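 further: B-score of integrated fluorescence ratio over time as area under calcium response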
Target sequence (Q9QUQ5 whole entry, looked up): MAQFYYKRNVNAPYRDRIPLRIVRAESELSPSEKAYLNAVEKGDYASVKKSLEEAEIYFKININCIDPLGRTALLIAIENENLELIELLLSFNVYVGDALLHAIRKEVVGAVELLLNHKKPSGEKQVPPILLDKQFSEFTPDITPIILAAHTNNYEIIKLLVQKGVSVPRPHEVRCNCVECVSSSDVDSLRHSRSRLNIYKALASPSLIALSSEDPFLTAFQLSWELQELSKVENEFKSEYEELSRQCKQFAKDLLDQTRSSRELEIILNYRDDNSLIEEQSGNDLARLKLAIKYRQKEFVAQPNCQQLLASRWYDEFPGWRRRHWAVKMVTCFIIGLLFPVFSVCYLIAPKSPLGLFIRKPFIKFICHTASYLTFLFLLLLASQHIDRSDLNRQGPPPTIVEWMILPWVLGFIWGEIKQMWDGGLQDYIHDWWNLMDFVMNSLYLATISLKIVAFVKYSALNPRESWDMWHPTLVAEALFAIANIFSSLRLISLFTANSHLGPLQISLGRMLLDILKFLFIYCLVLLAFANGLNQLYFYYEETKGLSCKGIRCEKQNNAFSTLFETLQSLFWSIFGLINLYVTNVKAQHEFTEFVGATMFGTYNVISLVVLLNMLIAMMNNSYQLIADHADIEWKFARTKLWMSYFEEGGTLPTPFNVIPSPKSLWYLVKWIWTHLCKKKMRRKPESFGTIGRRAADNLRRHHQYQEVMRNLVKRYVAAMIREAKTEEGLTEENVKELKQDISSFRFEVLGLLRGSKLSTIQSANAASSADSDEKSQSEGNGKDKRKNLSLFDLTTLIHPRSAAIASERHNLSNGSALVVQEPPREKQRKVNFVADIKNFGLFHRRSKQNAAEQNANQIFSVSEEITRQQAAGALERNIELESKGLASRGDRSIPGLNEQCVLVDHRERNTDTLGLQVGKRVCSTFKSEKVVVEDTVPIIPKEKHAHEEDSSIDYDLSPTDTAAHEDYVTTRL
Yeast superoxide = yeast age-related superoxide inhibition as caloric restriction mimetic. AID 2690. S. cerevisiae aged cells, superoxide DHE fluorescence; stronger effect = lower value. actives 0.18% (n = 330,000). superoxide response (% of plate mean), % at 10 µM;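 active means superoxide response under a set limit, about three screen SD below normal, cut at about 65% in these data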;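 further: yeast aged for seven days with compound at 30 °C before DHE staining; 100% = average MFI of all compound-treated wells on the plate with controls excluded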
TRPC4 act = TRPC4 (mouse) channel activation | Q9QUQ5 | HEK293 TRPC4beta/mu-opioid, Fluo4 calcium fluorescence; stronger effect = higher value | B-score at 10 µM | actives 0.49% (n = 310,000);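 active means B-score above 5 SD of library B-scores, and initial fluorescence ratio not above library mean plus 5 SD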;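 further: positive B-score marks a calcium rise read as TRPC4 activation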
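System: HEK293 cells stably co-expressing mouse TRPC4beta and mu-opioid receptor; Schedule: Fluo4 dye loading 45 min at room temperature, 110 s recording; Detection: Fluo4 fluorescence, kinetic; Evaluation: B-scored integrated calcium fluorescence ratio; Controls: buffer (low) and maximal DAMGO (high).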
TRPC6 inhibitor = blocks the mouse TRPC6 cation channel | HEK293-TRPC6, membrane potential dye, ACh-evoked depolarization; stronger effect = lower value | B-score at 10 µM | actives 1.1% (n = 310,000) | AID 2553;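 active means B-score under library mean minus 3 SD, initial fluorescence not abnormally high, positive integrated signal ratio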;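 further: B-score derived from integrated fluorescence ratio over the kinetic read; more negative B-score means stronger inhibition of depolarization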
TRPC4 block = TRPC4 (mouse) channel inhibition; HEK293 TRPC4beta/mu-opioid, DAMGO-evoked Fluo4 calcium flux; stronger effect = lower value; B-score at 10 µM; actives 0.39% (n = 300,000);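 active means B-score over 3 SD under the library average, no early fluorescence shift, positive overall ratio signal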
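Assay system: Stable TRPC4beta/mu-opioid receptor HEK293 cells | Reagent: DAMGO in two steps, submaximal then maximal | Compound dosing: Single concentration per test compound | Signal: Fluo4 Ca2+ flux fluorescence | Evaluation: Per-well B score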
Superoxide pick = confirmation of caloric restriction mimetics inhibiting yeast age-related superoxide | S. cerevisiae aging, superoxide DHE fluorescence; stronger effect = lower value | superoxide response (% of plate), % at 10 µM | shares compounds with Yeast superoxide | actives 1% (n = 850);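 active means superoxide signal below 65% of the plate average of sample wells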;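 further: cells aged with compound for 7 days at 30 degrees C before staining; 100% equals mean DHE fluorescence of all compound wells on the plate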
DHE counter = DHE fluorescence interference, counter-screen artifact; fluorescence response, % at 10 µM; 850 tested, under 10 active; shares compounds with Yeast superoxide; S. cerevisiae BY4741, flow cytometry; stronger effect = lower value;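 active means fluorescence response below 15%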;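 further: percent of the mean fluorescence averaged over all compound wells on the plate; lower means stronger quenching of DHE signal or ROS scavenging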
* = called active by the depositor; i = inactive; nt = no result given.

SMILES | TRPC6 act | TRPC4 PAM | Yeast superoxide | TRPC4 act | TRPC6 inhibitor | TRPC4 block | Superoxide pick | DHE counter
COC(=O)c1ccc(N(CC(=O)NCC2CCCO2)C(=O)CCC(=O)Nc2cc(C)on2)cc1 (stereo not given) | i | i | 87 | i | i | i | nt | nt
O=C(CN1CCN(C(=O)c2c(F)cccc2F)CC1)Nc1ccccc1C(F)(F)F | i | i | 52* | i | i | i | 108 | 110
O=C(CN1CCN(c2ccccn2)CC1)Nc1cccc(C(F)(F)F)c1 | i | i | 105 | i | i | i | 98 | 90
Cc1ccc(N/C(N)=N/c2nc(C)cc(C)n2)cc1 | i | i | 103 | i | i | i | nt | nt
CCCn1c2ccc(/C(C)=N\O)cc2c2cc(/C(C)=N/O)ccc21 | i | i | 112 | i | i | i | 104 | 90
O=C(O)c1ccc(NC(=O)C2(c3ccccc3)CCCC2)cc1 | i | i | 104 | i | i | i | nt | nt
Cc1cc(C)nc(SCCC(=O)Nc2ccccc2C)n1 | i | i | 102 | i | i | i | nt | nt
CCOC(=O)c1cc(C#N)c(SCC(=O)c2cc(C#N)c(SC)nc2C)[nH]c1=O | i | i | 90 | i | i | i | nt | nt
O=C(/C=C/c1cccc(O)c1)c1cccnc1 | i | i | 106 | i | i | i | nt | nt
COc1ccc(NC(=O)CN2CCN(c3ccccn3)CC2)cc1Cl | i | i | 55* | i | i | i | 99 | 97
CC(C)c1nnc(NC(=O)Cc2ccccc2[N+](=O)[O-])s1 | i | i | 104 | i | i | i | nt | nt
O=C(NC1CCCCC1)N1CCC(c2nc3ccc(Cl)cc3[nH]2)CC1 | i | i | 101 | i | i | i | nt | nt
COc1ccc(-c2noc(CCC(=O)NC3CCN(Cc4ccccc4)CC3)n2)cc1 | i | i | 86 | i | i | i | nt | nt
Cc1cnc(NC(=O)c2cccc(S(=O)(=O)N3CCOCC3)c2)s1 | nt | nt | 88 | nt | nt | nt | nt | nt
CSc1ncc(Cl)c(C(=O)Nc2ccccc2Br)n1 | i | i | 103 | i | i | i | 105 | 108
COc1ccc(C(=O)N2CCN(c3ccc(C)cc3)CC2)cc1OC | i | i | 91 | i | i | i | 111 | 106
COc1ccc(CNC(=O)CNC(=O)c2ccc(C(C)(C)C)cc2)cc1OC | i | i | 62* | i | i | i | 104 | 89
COc1ccc(CCNC(=O)c2ccc(OCC(=O)N3CCOCC3)c(OC)c2)cc1OC | i | i | 64* | i | i | i | 100 | 104
Cc1nn(Cc2ccc(Cl)c(Cl)c2)c(C)c1NC(=O)c1cc(-c2ccco2)on1 | i | i | 81 | i | i | nt | nt | nt
COc1cc(SC)ccc1C(=O)N1CCN(c2ccccc2F)CC1 | i | i | 121 | i | i | i | 120 | 119
CC1CCCN(CCCNC(=O)c2coc3nc4ccccc4nc23)C1 (stereo not given) | i | i | 92 | i | i | i | nt | nt
Cc1ccc(C(=O)O)cc1S(=O)(=O)N1CCCC1 | i | i | 108 | i | i | i | 104 | 107
CCC(=O)Nc1ccc(N/C(N)=N/c2nc(C)cc(C)n2)cc1 | i | i | 96 | i | i | i | nt | nt
COc1ccc(Br)cc1CSC(=N)N | i | i | 96 | i | i | i | nt | nt
CCOC(=O)c1cc2c(=O)n3ccccc3nc2n(CC(C)C)c1=NC(=O)c1ccco1 | i | i | 101 | i | i | i | nt | nt
CCCC(=O)Nc1ccc2c(c1)c1ccccc1n2CC | i | i | 80 | i | i | i | 113 | 117
